The source of these data is ChEMBL document CHEMBL1156952, “Synthesis and biological evaluations of novel bendazac lysine analogues as potent anticataract agents” (Bioorg Med Chem Lett, 2010).

The nature of series [1]: Aqueous solubility of the compound. Type of series: physicochemical. The conditions noted are these: water (aqueous).
Series [2] in a line: Anticataract activity against FeCl3/H2O2-induced cataract in rabbit lens assessed as extensive mature nuclear opacity at 0.5 mM treated 1 hr before FeCl3/H2O2 challenge measured after 24 hrs. Format: functional, Oryctolagus cuniculus, Lens of camera-type eye.
Series [3] is described as follows: Anticataract activity against FeCl3/H2O2-induced cataract in rat lens assessed as middle degree of opacificaion at 0.5 mM treated 1 hr before FeCl3/H2O2 challenge measured after 24 hrs. Type of series: functional, Lens of camera-type eye. The procedure, abridged:
(§1)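 Isolated rat lenses were cultured in DMEM and challenged with FeCl3 (0.02%) plus H2O2 (0.5%). Compounds were added at 0.5 mM to the medium of transparent lenses, with a challenged, untreated control. Lenses were scored as the percentage at each opacification grade (−, +, ++, +++).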

Series [4] in a line: Anticataract activity against FeCl3/H2O2-induced cataract in rabbit lens assessed as slight degree of opacificaion at 0.5 mM treated 1 hr before FeCl3/H2O2 challenge measured after 24 hrs. Type of series: functional, Oryctolagus cuniculus, Lens of camera-type eye.
The nature of series [5]: Anticataract activity against FeCl3/H2O2-induced cataract in rat lens assessed as slight degree of opacificaion at 0.5 mM treated 1 hr before FeCl3/H2O2 challenge measured after 24 hrs. Type of series: functional, Lens of camera-type eye. The procedure, abridged: as §1
The nature of series [6]: Anticataract activity against FeCl3/H2O2-induced cataract in rat lens assessed as extensive mature nuclear opacity at 0.5 mM treated 1 hr before FeCl3/H2O2 challenge measured after 24 hrs. Type of series: functional, Lens of camera-type eye. The procedure, abridged: as §1
Series [7] is described as follows: Anticataract activity against FeCl3/H2O2-induced cataract in rat lens assessed as absence of opacificaion at 0.5 mM treated 1 hr before FeCl3/H2O2 challenge measured after 24 hrs. Format: functional, Lens of camera-type eye. The procedure, abridged:
as §1

Series [8] in a line: Anticataract activity against FeCl3/H2O2-induced cataract in rabbit lens assessed as absence of opacificaion at 0.5 mM treated 1 hr before FeCl3/H2O2 challenge measured after 24 hrs. Format: functional, Oryctolagus cuniculus, Lens of camera-type eye.
Series [9] can be described thus: Anticataract activity against FeCl3/H2O2-induced cataract in rabbit lens assessed as middle degree of opacificaion at 0.5 mM treated 1 hr before FeCl3/H2O2 challenge measured after 24 hrs. Format: functional, Oryctolagus cuniculus, Lens of camera-type eye.
Series [10] can be described thus: Anticataract activity against FeCl3/H2O2-induced cataract in rabbit lens assessed as slight degree of opacificaion at 10 mM treated 1 hr before FeCl3/H2O2 challenge measured after 24 hrs. Format: functional, Oryctolagus cuniculus, Lens of camera-type eye.
A short description of series [11]: Anticataract activity against FeCl3/H2O2-induced cataract in rabbit lens assessed as middle degree of opacificaion at 10 mM treated 1 hr before FeCl3/H2O2 challenge measured after 24 hrs. Type of series: functional, Oryctolagus cuniculus, Lens of camera-type eye.
Series [12] is described as follows: Anticataract activity against FeCl3/H2O2-induced cataract in rabbit lens assessed as extensive mature nuclear opacity at 10 mM treated 1 hr before FeCl3/H2O2 challenge measured after 24 hrs. Format: functional, Oryctolagus cuniculus, Lens of camera-type eye.
A short description of series [13]: Anticataract activity against FeCl3/H2O2-induced cataract in rabbit lens assessed as absence of opacificaion at 10 mM treated 1 hr before FeCl3/H2O2 challenge measured after 24 hrs. Format: functional, Oryctolagus cuniculus, Lens of camera-type eye.
Series [14] is filed under the species Oryctolagus cuniculus. Briefly: Reduction of malondialdehyde level in rabbit lens homogenates at 10 mM (Rvb= 0.46 +/-0.27 nmol/mg). Type of series: functional, tissue-based. As to conditions: Lens of camera-type eye. The procedure, abridged:
(§2)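 Rabbit lenses were cultured in DMEM under FeCl3 (0.02%) plus H2O2 (2%) challenge, with compound at 5, 10 or 15 mM in the medium. Each group's lenses were then homogenized. Water-soluble protein, total antioxidant capacity and malondialdehyde were each measured in the homogenate with a reagent kit.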

For series [15], the species on record is Oryctolagus cuniculus. Briefly: Induction of total-antioxidant capacity level in rabbit lens homogenates at 10 mM (Rvb= 0.04 u/mg). Format: functional, tissue-based. The conditions noted are these: Lens of camera-type eye. The procedure, abridged:
as §2

The species entered for series [16] is Oryctolagus cuniculus. As to the kind of experiment: Reduction of malondialdehyde level in rabbit lens homogenates at 5 mM (Rvb= 0.46 +/-0.27 nmol/mg). Format: functional, tissue-based. The conditions noted are these: Lens of camera-type eye. The procedure, abridged:
as §2

The species entered for series [17] is Oryctolagus cuniculus. As to the kind of experiment: Reduction of malondialdehyde level in rabbit lens homogenates at 15 mM (Rvb= 0.46 +/-0.27 nmol/mg). Type of series: functional, tissue-based. The conditions noted are these: Lens of camera-type eye. The procedure, abridged:
as §2

For series [18], the species on record is Oryctolagus cuniculus. As to the kind of experiment: Induction of water-solvent protein level in rabbit lens homogenates at 5 mM (Rvb= 7.40 +/-0.73 mg/mL). Type of series: functional, tissue-based. As to conditions: Lens of camera-type eye. The procedure, abridged: as §2
The species entered for series [19] is Oryctolagus cuniculus. Briefly: Induction of total-antioxidant capacity level in rabbit lens homogenates at 15 mM (Rvb= 0.04 u/mg). The conditions noted are these: Lens of camera-type eye. Type of series: functional, tissue-based. The procedure, abridged:
as §2

The species named for series [20] is Oryctolagus cuniculus. Briefly: Anticataract activity against FeCl3/H2O2-induced cataract in rabbit lens treated 1 hr before FeCl3/H2O2 challenge measured after 24 hrs. Format: functional, tissue-based. As to conditions: Lens of camera-type eye.
The species named for series [21] is Oryctolagus cuniculus. As to the kind of experiment: Induction of total-antioxidant capacity level in rabbit lens homogenates at 5 mM (Rvb= 0.04 u/mg). Format: functional, tissue-based. The conditions noted are these: Lens of camera-type eye. The procedure, abridged: as §2

The structures appear in SMILES notation. ≈ marks a conversion by molar mass, not a printed value.

Consider `Cc1ccc(Cn2nc(OC(C(=O)O)C(=O)O)c3ccccc32)cc1.NCCCC[C@H](N)C(=O)O`, for which the solubility (commonly how much of the substance goes into solution per volume) in series [1] stood at 57400 µg/mL.
Take `O=C([O-])C(Oc1nn(Cc2cccc(F)c2)c2ccccc12)C(=O)[O-].[Na+].[Na+]`: the solubility in series [1] stood at 3200 µg/mL. Moreover, the Activity turned out to be 0% in series [2]; 35% in series [3]; 80% in series [4]; 60% in [5]; 5% in [6]; 0% in series [7]. Besides, the results for the Activity in [8] and in series [9] were 0% and 20%, respectively.
The compound `NCCCC[C@H](N)C(=O)O.O=C(O)C(Oc1nn(Cc2cccc(F)c2)c2ccccc12)C(=O)O` registered a solubility in series [1] of 134000 µg/mL. The Activity in [3] turned out to be 45%; in series [5], 55%; in series [6], 0%; in series [7], 0%.
Consider `NCCCC[C@H](N)C(=O)O.O=C(O)COc1nn(Cc2ccccc2)c2ccccc12` [BENDAZAC LYSINE], for which the Activity in series [10] was 65%; in [2], 0%; in [3], 40%; in [11], 15%; in series [4], 75%; in series [12], 0%. Moreover, the Activity is 55% in series [5]; 5% in series [6]; 0% in [7]; 0% in [8]; 25% in series [9]; 20% in series [13]. The compound also displayed a solubility in series [1] of 93800 µg/mL.
For the compound `O=C(O)C(Oc1nn(Cc2ccccc2)c2ccccc12)C(=O)O`, in [1], the solubility was below 1000 µg/mL.
The same measure, in the same setting: with `O=C([O-])C(Oc1nn(Cc2ccc(Cl)cc2)c2ccccc12)C(=O)[O-].[Na+].[Na+]` the figure was below 1000 µg/mL; with `N[C@@H](Cc1c[nH]cn1)C(=O)O.O=C(O)C(Oc1nn(Cc2cccc(Cl)c2)c2ccccc12)C(=O)O`, 115000 µg/mL.
In series [1], `Cc1ccc(Cn2nc(OC(C(=O)O)C(=O)O)c3ccccc32)cc1` showed a solubility below 1000 µg/mL.
The same measure, in the same setting: for `Cc1ccc(Cn2nc(OC(C(=O)[O-])C(=O)[O-])c3ccccc32)cc1.[K+].[K+]` the value was below 1000 µg/mL; for `O=C(O)COc1nn(Cc2ccccc2)c2ccccc12` [BENDAZAC], below 1000 µg/mL; for `O=C(O)C(Oc1nn(Cc2cccc(Cl)c2)c2ccccc12)C(=O)O`, below 1000 µg/mL.
In series [1], `O=C(O)C(Oc1nn(Cc2cccc(F)c2)c2ccccc12)C(=O)O` yielded a solubility of 2000 µg/mL (≈ 5.81 mM).
On to `O=C([O-])C(Oc1nn(Cc2ccccc2)c2ccccc12)C(=O)[O-].[Na+].[Na+]`, for which the concentration in solution in series [1] (solubility) came to 3000 µg/mL. Moreover, the Activity in series [2] was determined as 0%; in series [3], 20%; in [4], 60%; in series [5] it was 80%; in series [6], 0%; in [7] it was 0%. Also, the Activity in series [8] is 0%; in series [9], 40%.
`O=C([O-])C(Oc1nn(Cc2ccc(Cl)cc2)c2ccccc12)C(=O)[O-].[K+].[K+]`: the solubility in [1] is below 1000 µg/mL.
Still for that read-out and setting: for `Cc1ccc(Cn2nc(OC(C(=O)[O-])C(=O)[O-])c3ccccc32)cc1.[Na+].[Na+]` the value was below 1000 µg/mL; for `O=C([O-])C(Oc1nn(Cc2cccc(Cl)c2)c2ccccc12)C(=O)[O-].[K+].[K+]`, below 1000 µg/mL.
Still for that read-out and setting: with `N[C@@H](Cc1c[nH]cn1)C(=O)O.O=C(O)C(Oc1nn(Cc2ccc(Cl)cc2)c2ccccc12)C(=O)O` the figure was 51000 µg/mL; with `Cc1ccc(Cn2nc(OC(C(=O)O)C(=O)O)c3ccccc32)cc1.N[C@@H](Cc1c[nH]cn1)C(=O)O`, 71000 µg/mL.
In series [1], `O=C([O-])C(Oc1nn(Cc2cccc(Cl)c2)c2ccccc12)C(=O)[O-].[Na+].[Na+]` displayed a solubility of 1200 µg/mL.
Compound `NCCCC[C@H](N)C(=O)O.O=C(O)C(Oc1nn(Cc2cccc(Cl)c2)c2ccccc12)C(=O)O` gave a solubility in series [1] of 195000 µg/mL. Further, the Activity in series [2] is 65%; in series [3], 30%; in series [4], 0%; in series [5], 55%; in series [6] it was 15%; in [7], 0%. The Activity in [8] amounted to 0%; in series [9], 35%.
Compound `O=C(O)C(Oc1nn(Cc2ccc(Cl)cc2)c2ccccc12)C(=O)O` gave a solubility in series [1] below 1000 µg/mL.
Same read-out and setting: for `NCCCC[C@H](N)C(=O)O.O=C(O)C(Oc1nn(Cc2ccc(Cl)cc2)c2ccccc12)C(=O)O` the value was 312000 µg/mL.
With `O=C([O-])C(Oc1nn(Cc2ccccc2)c2ccccc12)C(=O)[O-].[K+].[K+]`, the solubility in series [1] came out at 2200 µg/mL. The Activity is recorded as 30% in [2]; 50% in [3]; 30% in series [4]; 0% in series [5]; 50% in [6]; 0% in series [7]. The Activity in series [8] turned out to be 0%; in series [9] it was 40%.
Consider `N[C@@H](Cc1c[nH]cn1)C(=O)O.O=C(O)C(Oc1nn(Cc2cccc(F)c2)c2ccccc12)C(=O)O`, for which the solubility in series [1] came to 56600 µg/mL.
Take `N[C@@H](Cc1c[nH]cn1)C(=O)O.O=C(O)C(Oc1nn(Cc2ccccc2)c2ccccc12)C(=O)O`: the values for the MDA level in series [14], in series [16] and in series [17] were 0.03 nmol/mg, 0.04 nmol/mg and 0.08 nmol/mg, respectively. In addition, the T-AOC level was 0.64 U/mg in [15], 0.34 U/mg in series [19] and 0.21 U/mg in series [21]. The WSP level in series [18] stood at 13 mg/mL. Further, the Activity entry in series [20] was “Dose-dependent effect”.
As to `NCCCC[C@H](N)C(=O)O.O=C(O)C(Oc1nn(Cc2ccccc2)c2ccccc12)C(=O)O`, the solubility in [1] came out at 123000 µg/mL. Moreover, the Activity in series [2] turned out to be 35%; in series [3] it was 70%; in [4] it was 30%; in series [5], 15%; in series [6], 15%; in series [7], 0%. For the same compound, the Activity in series [8] amounted to 0%; in series [9] it was 35%.
The compound `O=C([O-])C(Oc1nn(Cc2cccc(F)c2)c2ccccc12)C(=O)[O-].[K+].[K+]` had a solubility in series [1] of 2400 µg/mL.
In turn, `O=C(O)COc1nn(Cc2ccccc2)c2ccccc12` yielded an MDA level in series [16] of 0.22 nmol/mg. The compound further showed a WSP level in series [18] of 9.34 mg/mL. Also, the T-AOC level in series [21] amounted to 0.17 U/mg.
